Measurements taken from ChEMBL document CHEMBL2331090, “Benzoquinones and terphenyl compounds as phosphodiesterase-4B inhibitors from a fungus of the order Chaetothyriales (MSX 47445)” (J Nat Prod, 2013).
In brackets after ≈: the same amount, converted by molar mass. Activity calls are given as the source filed them. No cut-off for these calls is given here.

Assays:
MCF7 = test: Cytotoxicity against human MCF7 cells; assay type: functional, cell-based
How it was run: (§1)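 Panel of three human tumour lines: MCF-7 breast carcinoma, NCI-H460 large cell lung carcinoma and SF-268 astrocytoma. The cytotoxicity protocol follows the group's earlier reports.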

[1] = molecular target: 3',5'-cyclic-AMP phosphodiesterase 4B (Homo sapiens, UniProt Q07343); test: Inhibition of human PDE4B2
Chain of 3',5'-cyclic-AMP phosphodiesterase 4B (Q07343 whole entry, the tested form may be a part): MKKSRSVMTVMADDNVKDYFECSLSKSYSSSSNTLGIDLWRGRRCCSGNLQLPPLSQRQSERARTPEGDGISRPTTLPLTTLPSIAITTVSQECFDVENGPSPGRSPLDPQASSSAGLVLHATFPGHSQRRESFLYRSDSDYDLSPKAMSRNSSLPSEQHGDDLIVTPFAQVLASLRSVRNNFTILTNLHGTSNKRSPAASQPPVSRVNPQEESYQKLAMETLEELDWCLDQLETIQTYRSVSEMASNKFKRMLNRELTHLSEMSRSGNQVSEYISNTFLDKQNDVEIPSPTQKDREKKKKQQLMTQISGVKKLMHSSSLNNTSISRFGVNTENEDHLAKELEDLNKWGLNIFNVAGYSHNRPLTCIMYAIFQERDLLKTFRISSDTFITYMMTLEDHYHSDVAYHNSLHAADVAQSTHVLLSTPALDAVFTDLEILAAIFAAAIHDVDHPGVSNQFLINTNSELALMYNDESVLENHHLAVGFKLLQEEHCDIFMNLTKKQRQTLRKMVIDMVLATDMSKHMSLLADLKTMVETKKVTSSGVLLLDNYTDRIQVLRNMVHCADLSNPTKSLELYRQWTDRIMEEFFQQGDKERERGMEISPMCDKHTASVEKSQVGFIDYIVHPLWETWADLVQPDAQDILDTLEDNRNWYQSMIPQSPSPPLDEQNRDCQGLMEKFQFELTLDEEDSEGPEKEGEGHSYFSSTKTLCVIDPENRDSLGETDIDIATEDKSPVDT

Candida albicans = test: Antifungal activity against Candida albicans by agar plate diffusion assay; assay type: functional, organism-based
Staphylococcus aureus = test: Antibacterial activity against Staphylococcus aureus by agar plate diffusion assay; assay type: functional
NCI-H460 = test: Cytotoxicity against human H460 cells; assay type: functional, cell-based; how it was run: as §1
SF-268 = test: Cytotoxicity against human SF268 cells; assay type: functional, cell-based; how it was run: as §1
[2] = Inhibition of cAMP-PDE (unknown origin); design: species or system Homo sapiens
[3] = Inhibition of cGMP-PDE (unknown origin); design: species or system Homo sapiens

IC50 [1] [µM]	MIC (Staphylococcus aureus) [µg/mL]	IC50 [2] [µM]	IC50 [3] [µM]	Compound	Activity (MCF7)	Activity (Candida albicans)	Activity (NCI-H460)	Activity (SF-268)
31	25 (≈ 85.5 µM)	–	–	COc1c(O)c(-c2ccccc2)cc(O)c1-c1ccccc1	Active	inactive	Active	Active
44	–	–	–	COC1=C(c2ccccc2)C(=O)C(OC)=C(c2ccccc2)C1=O [BETULINAN A]	inactive	–	inactive	inactive
17	25 (≈ 86.1 µM)	–	–	COC1=C(c2ccccc2)C(=O)C=C(c2ccccc2)C1=O [BETULINAN C]	Active	inactive	Active	Active
–	–	0.82	0.96	COc1cc(-c2ccccc2)c(O)c(O)c1-c1ccccc1 [TERFEROL]	–	–	–	–
